T/C and ID50 data for two sequences are collected here from ChEMBL document CHEMBL1126600, “A trans-platinum complex showing higher antitumor activity than the cis congeners” (J Med Chem, 1993).

Holding throughout (assay type): functional, cell-based
Common to all, as to conditions: Mus musculus

For assay [1], the system named is P388. The assay can be described thus: Effect was evaluated by implanting P388/DDP leukemia cells into B6D2F1 mice and treated for 1 day at 193 umol/ Kg dose. Summed up:
(§1)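 P388 or P388/DDP leukemia cells (10^6/mouse) implanted ip into B6D2F1 mice on day 0; 6 animals/group, 8 untreated controls. Complexes dissolved in water just before use, given ip. Read-out %T/C = median survival time ×100 of treated vs untreated; >125% taken as significant. P388/DDP subline raised in vivo by serial passage with single ip cis-DDP (20 µmol/kg) 2 days after implantation.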

Assay [2] deals with P388. The assay can be described thus: Effect was evaluated by implanting P388/DDP leukemia cells into B6D2F1 mice and treated for 1-7 days at 2 umol/ Kg dose. Summed up:
as §1

In assay [3] the test system is P388. The assay is described as follows: Effect was evaluated by implanting P388 cells into B6D2F1 mice and treated for 1-7 days at 2 umol/ Kg dose. The method, boiled down: as §1
The subject of assay [4] is P388. The assay is described as follows: Inhibitory effect was evaluated on the growth of P388 cells. The method, boiled down:
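P388 cells (10^5 cells/mL, exponential growth) exposed to the platinum complexes at increasing concentrations for 1 h at 37 °C, drug removed, then grown 48 h more; cell number and viability counted by trypan blue exclusion. ID50 = 50% growth-inhibitory concentration; five experiments, each in triplicate, mean ± standard deviation.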

Assay [5] deals with P388. The assay is described as follows: Effect was evaluated by implanting P388 cells into B6D2F1 mice and treated for 1 day at 26 umol/ Kg dose. Summed up: as §1
The subject of assay [6] is P388. The assay can be described thus: Effect was evaluated by implanting P388 cells into B6D2F1 mice and treated for 1 day at 193 umol/ Kg dose. Summed up: as §1

With CISPLATIN, the T/C turned out to be 95% in the assay with P388 [1], 90% in the assay with P388 [2], 203% in the assay on P388 [3] and 202% in the assay on P388 [5]. The ID50 in the assay on P388 [4] worked out at 2.05 µM.

In the case of TRANSPLATIN, the figures for the T/C in the assay with P388 [1] and in the assay on P388 [6] were 107% and 105%, respectively. Further, in the assay with P388 [4], the ID50 was 85 µM.

As usually defined, the T/C is the result in the treated group divided by that in the control group, in per cent.
